One assay deals with Trichoderma viride. Description: Fungicidal activity against Hypocrea rufa CECT 2423 assessed as inhibition of radial mycelial growth at 100 ug/mL after 4 days. The assay is classed as functional. The note with it: CECT 2423, 96 h, read-out: GI. The gist of the method: (§1)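 Compounds in acetone incorporated into PDA at 100 µg/mL. Acetone-only plates were the negative control, and benomyl at 2.5 µg/mL was the positive control. Plates were inoculated with spores from 7-day-old PDA cultures and incubated at 28 °C for 4 days (6 days for R. necatrix and V. dahliae). Radial mycelial growth was measured and % inhibition calculated against the control. Triplicate determinations, mean ± SD, ANOVA/LSD.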

Another assay concerns Colletotrichum coccodes. Description: Fungicidal activity against Colletotrichum coccodes CCM 327 assessed as inhibition of radial mycelial growth at 100 ug/mL after 4 days. The assay is classed as functional. To be noted: CCM 327, 96 h, read-out: GI. The gist of the method:
as §1

For a further assay, the system named is Alternaria alternata. Description: Fungicidal activity against Alternaria tenuis CECT 2662 assessed as inhibition of radial mycelial growth at 100 ug/mL after 4 days. The assay is classed as functional. To be noted: CECT 2662, 96 h, read-out: GI. The gist of the method:
as §1

For the next assay, the system named is Verticillium dahliae. Description: Fungicidal activity against Verticillium dahliae CCM 269 assessed as inhibition of radial mycelial growth at 100 ug/mL after 6 days. The assay is classed as functional. The note with it: CCM 269, 144 h, read-out: GI. The gist of the method: as §1
In a further assay the test system is Fusarium culmorum. Description: Fungicidal activity against Fusarium culmorum CCM 172 assessed as inhibition of radial mycelial growth at 100 ug/mL after 4 days. In kind it is functional. To be noted: CCM 172, 96 h, read-out: GI. Put shortly:
as §1

A further assay relates to Geotrichum candidum. Description: Fungicidal activity against Galactomyces geotrichum CCM 245 assessed as inhibition of radial mycelial growth at 100 ug/mL after 4 days. The assay is classed as functional. To be noted: CCM 245, 96 h, read-out: GI. Put shortly:
as §1

Another assay deals with Penicillium italicum. Description: Fungicidal activity against Penicillium italicum CECT 2294 assessed as inhibition of radial mycelial growth at 100 ug/mL after 4 days. The assay is classed as functional. To be noted: CECT 2294, 96 h, read-out: GI. Put shortly: as §1
Assay [1] has as its system Fusarium oxysporum f. sp. gladioli. Description: Fungicidal activity against Fusarium oxysporum f. sp. gladioli CCM 233 assessed as inhibition of radial mycelial growth at 100 ug/mL after 4 days. In kind it is functional. To be noted: CCM 233, 96 h, read-out: GI. The gist of the method:
as §1

Assay [2] deals with Oncopeltus fasciatus. Description: Insecticidal activity against Oncopeltus fasciatus third-instar nymphs reared on diet based on sunflower seeds assessed as insect mortality at 5 to 10 ug/cm2 relative to untreated control. In kind it is functional, organism-based.
Assay [3] has as its system Fusarium oxysporum f. sp. niveum. Description: Fungicidal activity against Fusarium oxysporum f. sp. niveum CCM 259 assessed as inhibition of radial mycelial growth at 100 ug/mL after 4 days. The assay is classed as functional. The note with it: CCM 259, 96 h, read-out: GI. The gist of the method:
as §1

The subject of another assay is Trichothecium roseum. Description: Fungicidal activity against Trichothecium roseum CECT 2410 assessed as inhibition of radial mycelial growth at 100 ug/mL after 4 days. To be noted: CECT 2410, 96 h, read-out: GI. In kind it is functional. Put shortly: as §1
In another assay the test system is Aspergillus parasiticus. Description: Fungicidal activity against Aspergillus parasiticus CECT 2681 assessed as inhibition of radial mycelial growth at 100 ug/mL after 4 days. To be noted: CECT 2681, 96 h, read-out: GI. The assay is classed as functional. The gist of the method:
as §1

Assay [4] deals with Colletotrichum gloeosporioides. Description: Fungicidal activity against Colletotrichum gloeosporioides CECT 2859 assessed as inhibition of radial mycelial growth at 100 ug/mL after 4 days. In kind it is functional. The note with it: CECT 2859, 96 h, read-out: GI. The gist of the method: as §1
The test system of assay [5] is Oncopeltus fasciatus. Description: Insecticidal activity against Oncopeltus fasciatus third-instar nymphs reared on diet based on sunflower seeds assessed as insect mortality at 10 ug/cm2 relative to untreated control. The assay is classed as functional.

This passage reports inhibition of growth, Activity and mortality results from ChEMBL document CHEMBL3045005, “Synthesis and biological evaluation of new analogues of the active fungal metabolites N-(2-methyl-3-oxodecanoyl)-2-pyrroline and N-(2-methyl-3-oxodec-8-enoyl)-2-pyrroline (II)” (2000).

Usually mortality stands for the share of the test organisms that died.

Activity calls are given as the source filed them. The rule behind the calls is not given here.

For `CCCCCCCC(=O)CC(=O)N1CCCC1=O`, the inhibition of growth at 100 µg/mL with Trichoderma viride turned out to be 22%; in the assay on Colletotrichum coccodes, 48.3%; in the assay with Alternaria alternata it was 30.2%; in the assay on Verticillium dahliae it was 49.8%; in the assay with Fusarium culmorum it was 8.2%; with Geotrichum candidum, 0%. The inhibition of growth at 100 µg/mL in the assay on Penicillium italicum is 26.4%; in [1], 35.5%; in assay [3], 27.6%; in the assay on Trichothecium roseum, 0%; in the assay on Aspergillus parasiticus it was 21.3%; in assay [4], 34.5%. Further, the result in the assay with Oncopeltus fasciatus [2] was inactive.
As to `CC(C(=O)C(C)c1cccc(Oc2ccccc2)c1)C(=O)N1CCCC1` (configuration not stated), the inhibition of growth at 100 µg/mL in the assay on Trichoderma viride worked out at 30.7%; with Colletotrichum coccodes, 37.6%; in the assay with Alternaria alternata, 39.5%; in the assay with Verticillium dahliae, 19%; in the assay on Fusarium culmorum, 23.5%; in the assay with Geotrichum candidum, 12.3%. Further, the inhibition of growth at 100 µg/mL with Penicillium italicum worked out at 22.2%; in [1] it was 23.1%; in assay [3], 17.4%; with Trichothecium roseum, 46.6%; in the assay with Aspergillus parasiticus, 27.9%; in assay [4], 41.4%. The outcome in the assay with Oncopeltus fasciatus [2] was inactive.
Regarding `CCCCCCCC(O)C(C)C(=O)N1CCCC1=O` (configuration not stated), the inhibition of growth at 100 µg/mL was 38% in the assay with Trichoderma viride; 69% in the assay on Colletotrichum coccodes; 38.1% in the assay with Alternaria alternata; 45.9% in the assay with Verticillium dahliae; 24.3% in the assay with Fusarium culmorum; 0% in the assay on Geotrichum candidum. Besides, the inhibition of growth at 100 µg/mL was 33.3% with Penicillium italicum; 36.5% in assay [1]; 33.3% in [3]; 19.6% in the assay on Trichothecium roseum; 31.5% in the assay on Aspergillus parasiticus; 36.6% in assay [4]. For the same compound, the result in the assay on Oncopeltus fasciatus [2] was inactive.
As to `CCCCCCCC(=C1C(=O)OC(C)(C)OC1=O)N1CC=CC1`, the inhibition of growth at 100 µg/mL with Trichoderma viride was determined as 54%; with Colletotrichum coccodes, 18.8%; in the assay with Alternaria alternata it was 21.1%; in the assay on Verticillium dahliae, 13.9%; in the assay on Fusarium culmorum, 39.7%; in the assay with Geotrichum candidum, 23.9%. Also, the inhibition of growth at 100 µg/mL is 29.9% in the assay with Penicillium italicum; 26% in assay [1]; 28% in assay [3]; 38.6% with Trichothecium roseum; 39.3% with Aspergillus parasiticus; 29.9% in assay [4]. Besides, in the assay with Oncopeltus fasciatus [5], the mortality at 10 µg/cm2 was 40%.
